High-throughput results: PubChem BioAssay, several laboratories
Hits are enriched below; roughly 2.1% of the tested compounds scored in any of these assays.
STEP block: inhibitors of human striatal-enriched phosphatase STEP | 0.25% of 360,000 active | inhibition, % at 20 µM | AID 588621 | P54829 | recombinant STEP, OMFP fluorogenic substrate, fluorescence;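 active means inhibition at 20 µM, scaled per plate between control wells, above about 37%, limit read from the data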
Target sequence (P54829 whole entry, looked up): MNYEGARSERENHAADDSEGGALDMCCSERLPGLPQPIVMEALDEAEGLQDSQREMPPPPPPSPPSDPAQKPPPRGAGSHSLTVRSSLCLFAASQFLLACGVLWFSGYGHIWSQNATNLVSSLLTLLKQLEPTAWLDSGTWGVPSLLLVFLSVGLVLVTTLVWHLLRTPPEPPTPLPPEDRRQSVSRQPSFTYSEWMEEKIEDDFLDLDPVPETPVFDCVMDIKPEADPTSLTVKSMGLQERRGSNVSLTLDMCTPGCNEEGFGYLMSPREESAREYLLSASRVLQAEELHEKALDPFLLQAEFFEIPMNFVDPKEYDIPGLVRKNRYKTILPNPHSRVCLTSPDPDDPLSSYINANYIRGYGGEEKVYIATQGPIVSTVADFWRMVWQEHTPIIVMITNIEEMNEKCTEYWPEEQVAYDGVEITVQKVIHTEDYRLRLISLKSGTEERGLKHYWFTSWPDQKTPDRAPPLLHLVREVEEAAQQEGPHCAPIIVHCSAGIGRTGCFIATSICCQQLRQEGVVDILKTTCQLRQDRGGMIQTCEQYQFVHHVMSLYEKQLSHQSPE
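Material: STEP (striatal-enriched tyrosine phosphatase) enzyme, cell-free | Medium: 50 mM Bis-Tris pH 6.0 with 2.5 mM DTT and 0.005% Tween 20 | Read-out: Percent inhibition scaled to no-enzyme and uninhibited-enzyme controls, plate-pattern corrected | Signal: Fluorescence read at 480 nm ex / 540 nm em | Times: 20 min reaction, room temperature, in the dark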
Scp1 inh: blocks human Scp-1 phosphatase activity | 0.88% of 340,000 active | Recombinant Scp1, phosphopeptide, malachite green phosphate absorbance | Q9GZU7 | inhibition, % at 20 µM | AID 493091;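 active means inhibition above about 50% at 20 µM, limit read from the data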
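System: truncated SCP-1 phosphatase (76-261aa); medium: Tris acetate buffer pH 5.5 with MgCl2 and Tween-20; incubation: 45 min room-temperature reaction, 5 min colour, 30 min stabiliser; compound: single 20 µM dose, 1% DMSO; reagent: Phosphorylated 17-residue peptide substrate; read-out: % inhibition at 20 µM; technique: colorimetric free-phosphate detection, absorbance 630 nm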
GRK2 aptamer HTS: human GRK2 inhibition via aptamer displacement | inhibition of aptamer binding, % at 10 µM | AID 488847 | bead flow cytometry, FAM-aptamer displacement from GRK2 | 0.59% of 330,000 active;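 active means inhibition of aptamer binding above 40%, roughly 3 SD of noise, on plates passing a quality check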;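 further: median bead fluorescence of bound FAM aptamer so fluorescent compounds give negative values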
SUMO1 PPI mod: modulators of human SUMO1-mediated protein-protein interactions. P63165. SUMO1 binding to a labelled peptide, TR-FRET, 1 h. inhibition, % at 20 µM. 0.33% of 360,000 active. AID 602429; in the data active means inhibition above about 37%
DNMT1 block: DNMT1 (human) enzyme inhibition; P26358; DNMT1 molecular beacon, Hinp1I cleavage, fluorescence; 0.83% of 360,000 active; inhibition (reported as % activation of signal), % at 10 µM; AID 588458; in the data active means inhibition above about 50%
LMPTP inh: LMPTP (human) inhibition; P24666; AID 651560; inhibition, % at 20 µM; recombinant LMPTP-A, OMFP fluorogenic substrate, fluorescence intensity; 0.22% of 360,000 active;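 active means compounds that cut the enzyme signal by at least half of the control window in the single-dose screen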
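test system = LMPTP-A | amount = 0.625 nM LMPTP-A final | reagent = fluorogenic phosphatase substrate OMFP at 400 µM final | incubation = 50 min at room temperature | benchmarks = no-enzyme low control, uninhibited high control | medium = Bis-Tris pH 6.0, DTT, detergent | signal = fluorescence intensity of OMFP turnover product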
DNMT1 confirm: confirmation of human DNMT1 inhibitors; shares compounds with DNMT1 block; DNMT1 molecular beacon HinP1I cleavage, fluorescence; inhibition, % at 10 µM; 8% of 2,300 active;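 active means average inhibition of at least 30% in the single-concentration confirmation test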
DNMT1 interf: shows spectral interference in the DNMT1 beacon assay. shares compounds with DNMT1 block. DNMT1 molecular beacon spectral interference counterscreen, fluorescence 485/520. activation (fluorescence interference), % at 10 µM. 1% of 2,300 active. AID 602387;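 active means activation of at least 30% at 10 µM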;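 further: DNMT1 catalytic domain with a HinP1I cleavage step and a FAM/dabcyl DNA beacon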
Numbers stand for hits; i = inactive; nt = no result given.

SMILES	STEP block	Scp1 inh	GRK2 aptamer HTS	SUMO1 PPI mod	DNMT1 block	LMPTP inh	DNMT1 confirm	DNMT1 interf
CCOC(=O)N1CCN(C(=O)C[C@@H]2C[C@@]3(C(=O)OC)CC(C)(C)CC=C3N(Cc3ccc4c(c3)OCO4)C2=O)CC1	nt	nt	nt	i	nt	i	nt	nt
Cc1ccccc1CNc1ccc(C(CC(N)=O)NC(=O)c2ccc(Br)cc2)cc1[N+](=O)[O-] (stereo not given)	i	i	i	i	61	i	i	i
CCC(=O)N1CCc2cc(Br)c(S(=O)(=O)CCC(=O)NCCc3ccccc3)cc21	i	i	nt	i	i	i	nt	nt
O=[N+]([O-])c1ccc(-c2ccc(/C=N/n3cnnc3)o2)c(Br)c1	i	i	i	i	i	i	nt	nt
O=C(Nc1cccc(OC(F)(F)F)c1)c1ccc(-c2cccnc2)c2ccoc12	i	nt	nt	i	69	i	i	i
COC(=O)c1sccc1NC(=O)Cc1ccc(OC)cc1	i	i	i	i	92	i	i	i
COc1ccc(CCn2c(O)cc3nn(-c4nc5ccccc5s4)c(=O)c-3c2C)cc1	i	62	i	i	79	53	i	44
CCN(C(=O)COC(=O)c1cc(Cl)ccc1OC)c1c(N)n(Cc2ccccc2)c(=O)[nH]c1=O	i	i	i	i	i	i	nt	nt
CC(C)c1onc(C(=O)N2CCN(c3ccccc3)CC2)c1[N+](=O)[O-]	i	i	i	i	i	i	nt	nt
CCOc1cc(NC(=O)c2ccco2)c(OCC)cc1NC(=O)COc1ccccc1C	i	i	i	i	64.7	i	i	i
O=c1ccc2cccc([N+](=O)[O-])c2[nH]1	i	nt	nt	i	i	i	nt	nt
Cc1ccc(-n2cccc2/C=C2\C(=N)N3N=C(c4ccco4)SC3=NC2=O)cc1	63	97	i	104	87	i	i	i
Cc1cccc(C)c1NC(=O)C1(C)CSCC(=O)N1CCc1c[nH]c2ccccc12 (stereo not given)	nt	nt	nt	i	nt	i	nt	nt
COc1ccc(NS(=O)(=O)c2cccc(C(=O)NNC(=O)c3ccccc3O)c2)cc1	i	i	i	i	i	i	nt	nt
CC[n+]1ccc(/C=C/c2ccc(N(C)C)cc2)c2ccccc21	i	i	nt	i	i	i	nt	nt
COc1ccccc1CCNC(C)CCc1ccc(O)cc1 (stereo not given)	i	i	i	i	68	i	i	i
O=C(CCN1C(=O)/C(=C/c2ccccc2)SC1=S)NNC(=O)c1cccnc1	i	i	i	i	i	i	nt	nt
OC(c1ccc(F)c(F)c1)c1nc(-c2ccc3ccccc3c2)cs1 (stereo not given)	i	nt	nt	i	i	i	nt	nt
CC(C)(C)NC(=O)Cc1ccc(S(=O)(=O)N2CCCC2)s1	i	i	i	i	72	i	i	i
CC(C)(C)/C=N/NC(=O)CNC(=O)c1ccc2c(c1)OCCO2	i	i	i	i	i	i	nt	nt
CCOC(=O)CCCCC(=O)NC(CO)C(=O)NC (stereo not given)	i	i	i	i	59	i	i	i
O=C(N1CCOCC1)C12OC3CC(CC(C3)O1)O2	i	nt	nt	i	i	i	nt	nt
CC(C)(C)NC(=O)C1c2ccccc2OCC(=O)N1Cc1ccccc1 (stereo not given)	nt	nt	nt	i	nt	i	nt	nt
CC(=O)Nc1ccc(SCC(=O)c2cc(C)ccc2C)cc1	i	i	i	i	86	i	i	i
O=C1C(=Cc2ccco2)CCCC1=Cc1ccco1	i	66	nt	i	100	i	i	i
O=C(CCN1C(=O)/C(=C/c2ccco2)SC1=S)Nc1ccc(C(=O)O)c(O)c1	48.0	65.5	i	46.8	81.3	i	i	i
O=C(Nc1cc2c(oc1=O)CCCC2=O)c1ccc(Cl)cc1	i	68	i	i	97	i	i	i
COc1ccccc1NC(=O)CN1CCN(CC(=O)Nc2ccc(F)cc2F)CC1	i	i	nt	i	i	i	nt	nt
O=C1NC[C@@H](CCCCN2C[C@H](Cc3ccccc3)N(CCc3ccc(O)cc3)C(=O)C2=O)N(CCc2ccccc2)C1=O	nt	nt	nt	i	nt	i	nt	nt
